Each compound was assayed against T1, CB1 (Homo sapiens, UniProt P21554) (assay: not given). Details: not given.
Assay type: cell-based

T1 sequence (P21554 whole entry, species assumed): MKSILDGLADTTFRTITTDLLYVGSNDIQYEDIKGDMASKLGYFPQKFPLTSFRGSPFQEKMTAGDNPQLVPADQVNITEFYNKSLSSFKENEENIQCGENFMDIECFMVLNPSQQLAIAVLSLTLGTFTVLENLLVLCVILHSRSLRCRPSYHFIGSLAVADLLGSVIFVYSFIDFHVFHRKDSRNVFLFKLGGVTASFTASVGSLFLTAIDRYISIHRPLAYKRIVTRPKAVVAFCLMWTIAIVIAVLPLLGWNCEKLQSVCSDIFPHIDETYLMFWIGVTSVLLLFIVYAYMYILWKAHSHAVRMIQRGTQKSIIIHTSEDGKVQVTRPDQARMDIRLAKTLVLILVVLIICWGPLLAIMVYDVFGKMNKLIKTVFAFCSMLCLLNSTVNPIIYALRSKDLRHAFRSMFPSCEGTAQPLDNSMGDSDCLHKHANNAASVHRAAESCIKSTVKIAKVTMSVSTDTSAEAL

Compound | Kb [nM]
Cc1ccc(NC(=O)c2nn(-c3ccc(Cl)cc3Cl)c(-c3ccc(Cl)cc3)c2C)[n+](C)c1 [Compound 12] | 8590
Cc1c(C(=O)Nc2cc[n+](C)cc2)nn(-c2ccc(Cl)cc2Cl)c1-c1ccc(Cl)cc1 [Compound 6] | > 10000
Cc1c(C(=O)Nc2ccncc2)nn(-c2ccc(Cl)cc2Cl)c1-c1ccc(Cl)cc1 [Compound 5] | 117
Cc1c(C(=O)Nc2ccc(C)[n+]([O-])c2)nn(-c2ccc(Cl)cc2Cl)c1-c1ccc(Cl)cc1 [Compound 10] | 1200
Cc1ccc(NC(=O)c2nn(-c3ccc(Cl)cc3Cl)c(-c3ccc(Cl)cc3)c2C)cn1 [Compound 8] | 384
Cc1c(C(=O)Nc2ccc(C)[n+](C)c2)nn(-c2ccc(Cl)cc2Cl)c1-c1ccc(Cl)cc1 [Compound 9] | 8410
Cc1c(C(=O)N[C@H]2CC[C@H](NS(N)(=O)=O)CC2)nn(-c2ccc(Cl)cc2Cl)c1-c1ccc(Cl)cc1 [Compound 18] | 9430
Cc1ccc(NC(=O)c2nn(-c3ccc(Cl)cc3Cl)c(-c3ccc(Cl)cc3)c2C)nc1 [Compound 11] | 980
Cc1c(C(=O)NCC2CCC(CN)CC2)nn(-c2ccc(Cl)cc2Cl)c1-c1ccc(Cl)cc1 (stereo not shown) [Compound 19] | 3760
Cc1c(C(=O)Nc2cc[n+]([O-])cc2)nn(-c2ccc(Cl)cc2Cl)c1-c1ccc(Cl)cc1 [Compound 7] | 1390
Cc1ccc(NC(=O)c2nn(-c3ccc(Cl)cc3Cl)c(-c3ccc(Cl)cc3)c2C)[n+]([O-])c1 [Compound 13] | 4580

The compounds below were run against T1, CB1 (assay: Radioligand displacement of [3H]1). Details: not given.
Assay type: binding

Compound | Ki [nM]
Cc1c(C(=O)NCC2CCC(CNS(C)(=O)=O)CC2)nn(-c2ccc(Cl)cc2Cl)c1-c1ccc(Cl)cc1 (stereo not shown) [Compound 20] | ~10

The compounds below were run on MDCK-mdr1 cells (assay: MDCK-mdr1 transport assay). Details: 3.16 µM apical, 1 hr at 37°C.
Assay type: in vitro ADME, Canine
How it was run: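 MDCK-mdr1 cells grown on permeable filter inserts for 4 days to confluence. Test compound applied apically at 3.16 µM, incubated 1 hr at 37°C, alongside two reference CB1 antagonists as controls. Apical and basolateral samples dried under nitrogen and quantified by LC-MS/MS (MRM) using a 0.1% formic acid water/methanol gradient at 0.5 mL/min. Read-out is the percentage transported across the monolayer.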

Compound | transport from apical to basal side of the membrane
CCNC1(C(N)=O)CCN(c2ncnc3c2nc(-c2ccccc2Cl)n3-c2ccc(Cl)cc2)CC1 [otenabant, reference compound] | ~ 90%
Cc1c(C(=O)NC[C@H]2CC[C@@H](CNS(C)(=O)=O)CC2)nn(-c2ccc(Cl)cc2Cl)c1-c1ccc(Cl)cc1 [Compound 22] | less than 1%
Cc1c(C(=O)NC[C@H]2CC[C@@H](CNS(N)(=O)=O)CC2)nn(-c2ccc(Cl)cc2Cl)c1-c1ccc(Cl)cc1 [Compound 23] | less than 1%
Cc1c(C(=O)NN2CCCCC2)nn(-c2ccc(Cl)cc2Cl)c1-c1ccc(Cl)cc1 [rimonabant, reference compound] | ~ 15%
